This note sets out measurements from ChEMBL document CHEMBL3120123, “Molecular dynamics simulations and structure-based rational design lead to allosteric HCV NS5B polymerase thumb pocket 2 inhibitor with picomolar cellular replicon potency” (J Med Chem, 2014).

The nature of series [1]: Permeability across apical to basolateral side in human Caco2 cells. The series is classed as ADME, cell-based. To be noted: Caco-2, read-out: permeability. In short, it runs like this: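 Caco-2 monolayer permeability run with apical compartment at pH 6.0 and basolateral compartment at pH 7.4; reported in 10^-6 cm/s.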
In series [2] the test system is Hepatitis C virus. The series is described as follows: Antiviral activity against HCV genotype 1b infected in human HuH7 cells assessed as inhibition of viral RNA replication after 72 hrs by luciferase reporter gene assay. The series is classed as functional, organism-based, Hepacivirus hominis. To be noted: Huh-7, 72 h. In short, it runs like this: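 HCV genotype 1b subgenomic luciferase reporter replicon cells. EC50 taken from inhibition of replicon RNA replication, luciferase read-out, n ≥ 2; method as described in earlier work.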

Series [3] concerns Hepatitis C virus. The series is described as follows: Antiviral activity against HCV genotype 1b infected in human HuH7-J cells assessed as inhibition of viral RNA replication after 72 hrs by poliovirus internal ribosomal entry site incorporating luciferase reporter gene assay. In kind it is functional, organism-based, Hepacivirus hominis. To be noted: Huh-7, 72 h. The method, boiled down:
(§1)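 Subgenomic HCV replicons (gt1a or gt1b) carrying a luciferase reporter, with the poliovirus IRES placed upstream of luciferase. EC50 is derived from inhibition of HCV RNA replication read by luciferase signal.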

The test system of series [4] is Hepatitis C virus. The series is described as follows: Antiviral activity against HCV genotype 1b expressing HCV genotype 2b NS5B infected in human HuH7-J cells assessed as inhibition of viral RNA replication after 72 hrs by poliovirus internal ribosomal entry site incorporating luciferase reporter gene assay. In kind it is functional, organism-based, Hepacivirus hominis. Conditions: Huh-7, 72 h. In short, it runs like this:
(§2)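 Surrogate assay using chimeric gt1b subgenomic replicons that carry the NS5B polymerase gene from gt2b, 3a, 4a or 5a. Luciferase reporter sits downstream of the poliovirus IRES. EC50 is derived from inhibition of replication read by luciferase.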

In series [5] the test system is Hepatitis C virus. As to the kind of experiment: Antiviral activity against HCV genotype 1b expressing HCV genotype 3a NS5B infected in human HuH7-J cells assessed as inhibition of viral RNA replication after 72 hrs by poliovirus internal ribosomal entry site incorporating luciferase reporter gene assay. In kind it is functional, organism-based, Hepacivirus hominis. Conditions: Huh-7, 72 h. The method, boiled down: as §2

Series [6] concerns Hepatitis C virus. As to the kind of experiment: Antiviral activity against HCV genotype 1b expressing HCV genotype 6a NS5B infected in human HuH7-J cells assessed as inhibition of viral RNA replication after 72 hrs by real-time PCR analysis. The series is classed as functional, organism-based, Hepacivirus hominis. Conditions: Huh-7, 72 h. The method, boiled down:
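Surrogate assay using a chimeric gt1b subgenomic replicon carrying the gt6a NS5B polymerase gene. Replicon RNA is quantified by RT-PCR, and EC50 is derived from inhibition of HCV RNA replication.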

Series [7] can be described thus: Solubility of the compound in form of lyophilized, amorphous solid at pH 2 after 24 hrs by shake flask method. To be noted: buffer. In kind it is physicochemical. The method, boiled down: (§3)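 Lyophilized amorphous solids tested by 24 h shaking flask method; solubility given in µg/ml at pH 2 and at pH 6.8.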
In series [8] the test system is Hepatitis C virus. As to the kind of experiment: Antiviral activity against HCV genotype 1b expressing HCV genotype 4a NS5B infected in human HuH7-J cells assessed as inhibition of viral RNA replication after 72 hrs by poliovirus internal ribosomal entry site incorporating luciferase reporter gene assay. The series is classed as functional, organism-based, Hepacivirus hominis. Conditions: Huh-7, 72 h. In short, it runs like this:
as §2

A short description of series [9]: Lipophilicity, log D of the compound at pH 7.4. The series is classed as physicochemical. Conditions: buffer.
For series [10], the system named is Hepatitis C virus. The series is described as follows: Antiviral activity against HCV genotype 1a infected in human HuH7-J cells assessed as inhibition of viral RNA replication after 72 hrs by poliovirus internal ribosomal entry site incorporating luciferase reporter gene assay. The series is classed as functional, organism-based, Hepacivirus hominis. Conditions: subtype 1a, Huh-7, 72 h. In short, it runs like this:
as §1

The test system of series [11] is Hepatitis C virus. The series is described as follows: Antiviral activity against HCV genotype 1b expressing HCV genotype 5a NS5B infected in human HuH7-J cells assessed as inhibition of viral RNA replication after 72 hrs by poliovirus internal ribosomal entry site incorporating luciferase reporter gene assay. To be noted: Huh-7, 72 h. The series is classed as functional, organism-based, Hepacivirus hominis. In short, it runs like this: as §2

A short description of series [12]: Solubility of the compound in form of lyophilized, amorphous solid at pH 6.8 after 24 hrs by shake flask method. In kind it is physicochemical. To be noted: buffer. The method, boiled down:
as §3

Structures are written as SMILES. In brackets after ≈: the same amount, converted by molar mass.

Turning to `O=c1ncn(Cc2c(F)cc(F)cc2F)c2ccc(Oc3ccccc3C(F)(F)F)cc12`, the Papp A→B in [1] came out at 9.2 ×10⁻⁶ cm/s.

Regarding `NC(=O)c1cccc(Oc2ccc3c(c2)c(=O)ncn3Cc2c(F)cc(F)cc2F)c1C(F)(F)F`, the Papp A→B in series [1] stood at 1.9 ×10⁻⁶ cm/s. In addition, in the series with Hepatitis C virus [2], the EC50 stood at 180 nM.

On to `O=C(Nc1ccccc1)c1cccc(Oc2ccc3c(c2)c(=O)ncn3Cc2c(F)cc(F)cc2F)c1C(F)(F)F`, for which the Papp A→B in [1] came out at 0.84 ×10⁻⁶ cm/s. Also, the EC50 in the series on Hepatitis C virus [2] stood at 2.5 nM.

For `O=C(Nc1cccnc1)c1cccc(Oc2ccc3c(c2)c(=O)ncn3Cc2c(F)cc(F)cc2F)c1C(F)(F)F`, in series [1], the Papp A→B is 0.26 ×10⁻⁶ cm/s. Further, the EC50 in the series on Hepatitis C virus [2] amounted to 5.7 nM.

For the compound `O=C(Nc1ccccn1)c1cccc(Oc2ccc3c(c2)c(=O)ncn3Cc2c(F)cc(F)cc2F)c1C(F)(F)F`, in [1], the Papp A→B came out at 1.2 ×10⁻⁶ cm/s. In the series on Hepatitis C virus [2], the EC50 was 6.8 nM.

`O=c1ncn(Cc2c(F)cc(F)cc2F)c2ccc(Oc3cccc(-c4nc5ncccc5o4)c3C(F)(F)F)cc12`: the Papp A→B in series [1] turned out to be 3 ×10⁻⁶ cm/s. Moreover, the EC50 in the series on Hepatitis C virus [2] was found to be 3.3 nM.

On to `O=c1ncn(Cc2c(F)cc(F)cc2F)c2ccc(Oc3cccc(-c4ccc5[nH]ccc5c4)c3C(F)(F)F)cc12`, for which the EC50 in the series with Hepatitis C virus [3] is 0.11 nM; in the series on Hepatitis C virus [4], 15 nM; in the series with Hepatitis C virus [5], 80 nM; in the series with Hepatitis C virus [6] it was 11 nM; in the series with Hepatitis C virus [8], 1.1 nM; with Hepatitis C virus [2], 0.13 nM. Besides, the EC50 with Hepatitis C virus [10] worked out at 0.12 nM; in the series with Hepatitis C virus [11], 1.3 nM. Further, the thermodynamic solubility at 24 h in series [7] and in series [12] was < 0.1 µg/mL throughout. The Papp A→B in [1] is 10.5 ×10⁻⁶ cm/s. In series [9], this compound came in with a log distribution coefficient (logD) of 5.1.

Consider `O=c1ncn(Cc2c(F)cc(F)cc2F)c2ccc(Oc3cccc(-c4ccc5[nH]cnc5c4)c3C(F)(F)F)cc12`, for which the solubility (thermodynamic) at 24 h in series [7] and in series [12] was < 0.1 µg/mL throughout. Also, in [1], the Papp A→B was found to be 0.4 ×10⁻⁶ cm/s. Further, in series [9], the logD stood at 4.7. The EC50 with Hepatitis C virus [2] is 0.6 nM.

For `O=c1ncn(Cc2c(F)cc(F)cc2F)c2ccc(Oc3cccc(-c4ccc5cc[nH]c5c4)c3C(F)(F)F)cc12`, the solubility (thermodynamic) at 24 h in [7] and in series [12] was < 0.1 µg/mL throughout. The compound further showed a logD in series [9] of 5. The EC50 in the series on Hepatitis C virus [2] worked out at 10 nM.

Regarding `Nc1ccc(-c2cccc(Oc3ccc4c(c3)c(=O)ncn4Cc3c(F)cc(F)cc3F)c2C(F)(F)F)cn1`, the thermodynamic solubility at 24 h was 0.3 µg/mL (≈ 0.553 µM) in series [7] and < 0.1 µg/mL in series [12]. The Papp A→B in [1] worked out at 4.1 ×10⁻⁶ cm/s. The logD in series [9] turned out to be 3.9. For the same compound, in the series with Hepatitis C virus [2], the EC50 was found to be 10 nM.

On to `Cc1ccc(-c2cccc(Oc3ccc4c(c3)c(=O)ncn4Cc3c(F)cc(F)cc3F)c2C(F)(F)F)cn1`, for which the thermodynamic solubility at 24 h was 180 µg/mL (≈ 332 µM) in series [7] and < 0.1 µg/mL in [12]. The same compound had a logD in series [9] of 4.2. Further, the EC50 in the series on Hepatitis C virus [2] worked out at 55 nM.

`Cc1cc(-c2cccc(Oc3ccc4c(c3)c(=O)ncn4Cc3c(F)cc(F)cc3F)c2C(F)(F)F)cnc1N`: the values for the thermodynamic solubility at 24 h in [7] and in [12] were 74 µg/mL (≈ 133 µM) and < 0.1 µg/mL, respectively. In addition, the Papp A→B in [1] came to 1.1 ×10⁻⁶ cm/s. Also, the logD in series [9] was > 4.7. For the same compound, the EC50 in the series with Hepatitis C virus [2] came to 6 nM.

For the compound `O=c1ncn(Cc2c(F)cc(F)cc2F)c2ccc(Oc3cccc(-c4ccccc4)c3C(F)(F)F)cc12`, the EC50 with Hepatitis C virus [2] came to 450 nM.

Consider `O=c1ncn(Cc2c(F)cc(F)cc2F)c2ccc(Oc3cccc(-c4ccccn4)c3C(F)(F)F)cc12`, for which the EC50 in the series with Hepatitis C virus [2] turned out to be 310 nM.

For `O=c1ncn(Cc2c(F)cc(F)cc2F)c2ccc(Oc3ccc(-c4nc5ncccc5o4)cc3)cc12`, the EC50 in the series with Hepatitis C virus [2] was determined as 490 nM.

Turning to `O=c1ncn(Cc2c(F)cc(F)cc2F)c2ccc(Oc3ccc(-c4ccc5[nH]ccc5c4)cc3)cc12`, the solubility (thermodynamic) at 24 h in [7] was < 0.1 µg/mL; in series [12] it was 0.18 µg/mL (≈ 0.362 µM). For the same compound, the Papp A→B in [1] worked out at 3.5 ×10⁻⁶ cm/s. This compound registered a logD in series [9] of 4.4. In addition, the concentration for a half-maximal effect (EC50) in the series on Hepatitis C virus [2] was 4.6 nM.
